The text below walks through data of the RNAGym collection of RNA variant scans (doi:10.1126/science.aae0568).

First the molecules themselves.
B1: tRNA (parent)
chain: GUUCCGUUGGCGUAAUGGUAACGCGUCUCCCUCCUAAGGAGAAGACUGCGGGUUCGAGUCCCGUACGGAACG

Fewer inactive variants are shown than the library holds.

In this data set the parent is B1. Description: yeast fitness relative to wild type (ratio to wild type); higher = fitter; tRNA-Arg(CCU), competitive growth, 37 C, YPD. The method, boiled down: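 Genotype frequency changes were the basis for Darwinian fitness relative to wild type. The frequencies came from 100-nucleotide paired-end sequencing of gene amplicons from the start population and each end population of pooled yeast strains with tRNA-Arg(CCU) gene variants at the native locus. Competition ran in YPD at 37°C for 24 hours in six replicates, genotypes needed ≥ 100 starting reads, and estimates < 0.5 were set to 0.5.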
On to G6A U59C C62U, for which the yeast fitness was determined as 0.543. In the case of G6C C22A U28A G51U U53G, the yeast fitness is ≤ 0.5. Next, G6C A57U C62U: ≤ 0.5; G6C G9A A21U U28G C34U G63A: ≤ 0.5; G6C C29G C66U: 0.565. On to G6C G44C, for which the yeast fitness amounted to 0.853.

Turning to G6C A42G C46A, the yeast fitness stood at 0.695. With G6C C11U C24A, the yeast fitness is ≤ 0.5. With G6C C11G G48C A57G U59A C60A, the yeast fitness was ≤ 0.5.

On to G6C A43U C61G C62A, for which the yeast fitness is 0.618.

As for G6C U7C C31A, the yeast fitness is ≤ 0.5. Next, G6C G58C C61A: 0.528. The figure for G6C A20U A36C A40G A43U A57C is ≤ 0.5; for G6C C29A A40G G51C it is 0.657. The figure for G6C C11A is 0.659; for G6C C11U it is 0.872.

Consider G6C A20G A45U, for which the yeast fitness was 0.507. For the variant G6C G41A A45C A57C, the yeast fitness is ≤ 0.5. On to G6C C55U, for which the yeast fitness is 0.873.

In the case of G6C G23C C24A, the yeast fitness worked out at 0.585. The figure for G6C A15G C24U C60A is 0.554; for G6C A14C C29U C34G C46U A57G C66A G68C it is ≤ 0.5; for G6C C11U C34G U47G it is ≤ 0.5. Turning to G6C A45U, the yeast fitness amounted to 0.823. Consider G6C C30U C46A G67C, for which the yeast fitness was ≤ 0.5. For the variant G6C A20C C66G A70U, the yeast fitness came to 0.577. Next, G6C G68A: 0.662. Next, G6C G58C U64A: 0.529; G6C A40U G56A: ≤ 0.5; G6C C22A C31G A70C: ≤ 0.5. In the case of G6C G51C, the yeast fitness came out at 0.596. Next, G6C G25C C29G G52A A69U: 0.527; G6C C24A G58C A65C: ≤ 0.5; G6A U53A G67U G68A: ≤ 0.5.

As to G6C C31U, the yeast fitness was 0.93. Next, G6C C31A: 0.808; G6C A57G: 0.968; G6C C34G G38A U64A: ≤ 0.5. In the case of G6A U47C A57C, the yeast fitness is ≤ 0.5. The figure for G6C A37C G58C U59C is ≤ 0.5. The figure for G6C C29G is 0.723; for G6C C24A A70C it is ≤ 0.5; for G6C A42G U53C C62U it is ≤ 0.5. G6C G67A: the yeast fitness amounted to 0.874. As to G6C G67U, the yeast fitness came out at 0.844.

G6C G67C: the yeast fitness came out at 0.75. The figure for G6C A14G U28A C46G U54C G68U is ≤ 0.5. For G6C C33G A36C C49A G56A C60G A70U, the yeast fitness is ≤ 0.5. Next, G6C C49U: 0.965; G6C A14G A20C U54A A57C: ≤ 0.5; G6C C33G C34U C49U U64A: ≤ 0.5.

In the case of G6C C30G A36C G58A, the yeast fitness is ≤ 0.5. Next, G6A U32C G44A C46A G52A C66U: 0.567; G6C G9A: 1.03; G6C A14C C27U: 0.539.

As for G6C C31U U53C C62U, the yeast fitness was ≤ 0.5.

With G6C C29G C60A, the yeast fitness is ≤ 0.5. G6C C33G A40U C46U C49G A65G: the yeast fitness turned out to be 0.624. As to G6C C27G C34A A65C, the yeast fitness is ≤ 0.5.

Turning to G6C A15C, the yeast fitness amounted to 0.689. The figure for G6C C11U U19C G44C G68A is ≤ 0.5; for G6C A15C A21C C34U A37U A69U it is ≤ 0.5; for G6C C66A A70U it is 0.538. As for G6C C31U U35A C46G G48A C49U, the yeast fitness is ≤ 0.5.

Take G6C G17A C24A U32C A45C C60A: the yeast fitness was ≤ 0.5. Turning to G6C G12A C31A A43G, the yeast fitness is ≤ 0.5. In the case of G6C A14C, the yeast fitness worked out at 0.596.

For G6C A14G, the yeast fitness amounted to 1. For G6C A14U, the yeast fitness came to 0.607. Turning to G6C C11G A14U A20G C22U G44A C55A, the yeast fitness was ≤ 0.5. The figure for G6C A14U A36G A40G C46A C62U is ≤ 0.5.

Turning to G6C G38C G68A A70U, the yeast fitness is ≤ 0.5. As to G6A U53A, the yeast fitness stood at 0.663.

Regarding G6A U53C, the yeast fitness is 0.82. Next, G6C G12A U47A G51C A65G: ≤ 0.5; G6C C66U: 1.01.

On to G6C C66A, for which the yeast fitness is 0.927.

In the case of G6C A15C A21C C34U A37U C55A U59C C61A C62U, the yeast fitness came out at 0.537. With G6C G63C, the yeast fitness was determined as 0.689. G6C G63A: the yeast fitness came out at 0.911. Next, G6C A45C G58A: 0.587; G6C A42G: 0.815; G6C G50A G67A: 0.606. On to G6C C24U U47C A57U, for which the yeast fitness is ≤ 0.5. The figure for G6C C30A C34A A43C C62U is ≤ 0.5; for G6C C61G it is 0.675; for G6C C61U it is 0.726.

As for G6C G17A A36U G58C, the yeast fitness was ≤ 0.5.

On to G6C A15G U54G C55U, for which the yeast fitness is ≤ 0.5. Next, G6C C11G G41A A42C G50C A70G: ≤ 0.5; G6C G51C A65C: 0.579.

In the case of G6C C33G G41C G56C G58A G63C A65U, the yeast fitness is ≤ 0.5. The figure for G6C G41C C49G U59G G63A C66U is 0.54; for G6C C29U G44A A65G it is ≤ 0.5; for G6C G17A C30U A42C it is 0.63. With G6C G9C U54C, the yeast fitness came to 0.603.

As for G6C C11A C22A C29G, the yeast fitness is ≤ 0.5. As to G6C A45C C46G C55U, the yeast fitness is ≤ 0.5. Regarding G6C C11G A15C G25C C27G C30G G38C C61G U64G, the yeast fitness is ≤ 0.5. The figure for G6C A36G is 0.875; for G6C A36C it is 0.53. Take G6C A36U: the yeast fitness was 0.653. Turning to G6C A15C A21C C34U A37U G56C U59G, the yeast fitness was ≤ 0.5.

Consider G6C C33G A36C C49A, for which the yeast fitness is ≤ 0.5. Next, G6C A20C A40G A42U G58A G63A G67A: 0.519. Next, G6C A20U C22U C24U: ≤ 0.5; G6C G38C: 0.693.

In the case of G6C U7C A14G A20C A57C, the yeast fitness is ≤ 0.5. For the variant G6C A45C U47C G68C, the yeast fitness is ≤ 0.5.

As to G6C A15C C31U, the yeast fitness was ≤ 0.5. G6C A43G: the yeast fitness is 0.851. Next, G6C U7C G9C C49U: ≤ 0.5; G6C C11G A15C G25C C27G C30G G38C: 0.61; G6C C24A C46G G52A: 0.695.

Turning to G6C G25A C27G A57U, the yeast fitness was ≤ 0.5. The figure for G6C G10A C27A C49U C66U is ≤ 0.5; for G6C G10C it is 0.649. With G6C A14G G39C, the yeast fitness is ≤ 0.5. Next, G6C C22G U64A: ≤ 0.5; G6C C24G C30G: ≤ 0.5. Next, G6C A20G C61G: ≤ 0.5. The figure for G6C C11U A45U is 0.559. Consider G6C G9A A21U U28G C34U, for which the yeast fitness was ≤ 0.5. On to G6C A37U, for which the yeast fitness came to 0.677. Consider G6C A37G, for which the yeast fitness turned out to be 0.728. The figure for G6C A14C G44C C62G is ≤ 0.5. Next, G6C C46U C60A: 0.644; G6C A15U U26A A57C: 0.707. Next, G6C C11G C61U: ≤ 0.5. For the variant G6C C11G C22U A69C, the yeast fitness is ≤ 0.5. The figure for G6C A15C A21C C34U A37U A57U is ≤ 0.5; for G6A U35C G44A G48C C55G A69U it is ≤ 0.5; for G6C A20U C30G A65G A70U it is 0.53.

For the variant G6A U47A U64A, the yeast fitness is ≤ 0.5. Next, G6C A21C C22G: ≤ 0.5. The figure for G6C C31A G68C is 0.502; for G6C G41C A45G G63A C66G G67C it is ≤ 0.5. The figure for G6C G9A G48C G51C U53A C66A is ≤ 0.5; for G6C A70G it is 0.948; for G6C A70C it is 0.938. Regarding G6C G17C C31G A36G U59C, the yeast fitness came out at 0.599.

G6C C11U A65U: the yeast fitness came out at 0.578.

With G6C C11G A15C G25C C27G C30G G38C A70C, the yeast fitness is ≤ 0.5. On to G6A U59A, for which the yeast fitness was 0.715. Next, G6A U59G: 0.912. On to G6A U59C, for which the yeast fitness turned out to be 0.893. Next, G6C G25A A37U A42G: ≤ 0.5. As to G6C G18C C22U C34G A36U A57C C66U, the yeast fitness is ≤ 0.5.

Take G6C C22A C31G G51A C66U: the yeast fitness was ≤ 0.5. The figure for G6C G17A A40U is ≤ 0.5; for G6C A15G G51A it is ≤ 0.5.

On to G6C A45C G48A G51C, for which the yeast fitness is ≤ 0.5. The figure for G6C C31U A36G G52C G68A is ≤ 0.5.

Turning to G6C G12A C30G A36U A42C, the yeast fitness was ≤ 0.5. In the case of G6C C11A C34G C66A, the yeast fitness was ≤ 0.5. The figure for G6C G50A is 0.865. Next, G6C A14G A20C G52A U64A G67A: ≤ 0.5. The figure for G6C A37C G51A U53C is ≤ 0.5. Regarding G6C C46A G63A, the yeast fitness is 0.689. For G6A U64C, the yeast fitness is 0.874. In the case of G6C C49U U53A C66U A70U, the yeast fitness was ≤ 0.5. The figure for G6C G10A A14C U16A C27U C33U is ≤ 0.5; for G6C G18A G51C A65C it is ≤ 0.5; for G6A U35G C55A it is 0.643. The figure for G6C C22A G41A G44A C46A G52A C66U is ≤ 0.5. The figure for G6C G48A is 1.01; for G6C C11G C22U it is 0.606.
